Data set [1] can be described thus: Hepatic clearance in rat liver microsomes. The class given is ADME. Summed up:
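Predicted hepatic clearance calculated from intrinsic clearance in rat liver microsomes.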
A general note: Liver microsomes are a subcellular fraction often used to study metabolism.

The target in data set [2] is T1, G-protein coupled receptor 39 (Homo sapiens, UniProt O43194).
T1 sequence (O43194 whole entry): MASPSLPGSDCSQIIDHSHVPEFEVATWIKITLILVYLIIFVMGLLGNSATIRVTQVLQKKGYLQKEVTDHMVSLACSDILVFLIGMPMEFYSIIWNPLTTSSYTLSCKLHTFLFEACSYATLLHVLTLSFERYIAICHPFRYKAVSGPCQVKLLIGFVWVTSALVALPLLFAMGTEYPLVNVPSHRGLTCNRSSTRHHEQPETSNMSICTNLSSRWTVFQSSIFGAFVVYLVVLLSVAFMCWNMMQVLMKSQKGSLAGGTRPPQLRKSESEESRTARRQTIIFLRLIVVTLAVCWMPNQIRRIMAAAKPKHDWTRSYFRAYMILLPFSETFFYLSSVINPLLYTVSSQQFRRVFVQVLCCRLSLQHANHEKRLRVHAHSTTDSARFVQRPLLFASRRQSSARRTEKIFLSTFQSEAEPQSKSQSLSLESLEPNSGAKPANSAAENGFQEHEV
The experiment in a line: Agonist activity at human GPR39 by IP1 assay. The class given is functional. A digest of the protocol:
(§1)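 Gαq signalling read as inositol-1-phosphate (IP1) accumulation in HEK293 cells overexpressing human, mouse or rat GPR39. EC50 taken from an 11-point dose–response curve run in triplicate. Replicates range from 1 to 4, with standard deviation where available.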

Data set [3] deals with T2, Protein Gpr39 (Rattus norvegicus, UniProt A6QR73).
T2 sequence (A6QR73 whole entry): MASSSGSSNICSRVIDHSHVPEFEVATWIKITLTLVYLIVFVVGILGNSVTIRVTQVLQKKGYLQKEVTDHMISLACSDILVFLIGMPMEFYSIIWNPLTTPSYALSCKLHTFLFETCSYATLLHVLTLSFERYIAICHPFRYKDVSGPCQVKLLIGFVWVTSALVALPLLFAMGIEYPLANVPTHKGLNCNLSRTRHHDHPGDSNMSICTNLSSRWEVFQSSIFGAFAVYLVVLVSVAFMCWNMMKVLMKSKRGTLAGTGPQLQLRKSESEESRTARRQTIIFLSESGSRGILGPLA
The experiment in a line: Agonist activity at rat GPR39 by IP1 assay. The class given is functional. A digest of the protocol:
as §1

Data set [4] concerns the target T1, G-protein coupled receptor 39. The experiment in a line: Agonist activity at human GPR39 expressed in HEK293 cells by IP1 assay. The class given is functional, cell-based. Summed up: as §1
In data set [5] the target is T2, Protein Gpr39. The experiment in a line: Agonist activity at rat GPR39 expressed in HEK293 cells by IP1 assay. The class given is functional, cell-based. A digest of the protocol: as §1
Data set [6] addresses T1, G-protein coupled receptor 39. Nature of the data set: Agonist activity at human GPR39 expressed in HEK293 cells by cAMP assay. In kind it is functional, cell-based. Summed up: (§2)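 cAMP accumulation (Gαs signalling) in HEK293 cells overexpressing human GPR39. Dose–response curve run in triplicate, 1–16 replicates. EC50 derived from the curve. Percent efficacy is expressed relative to the cAMP response to 25 μM forskolin.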
On the technique in general: Cyclic AMP is a second messenger, typically raised through Gs and lowered through Gi signalling.

For data set [7], the target named is T3, G-protein coupled receptor 39 (Homo sapiens) (UniProt O43194).
T3 sequence (whole entry): T1 sequence (O43194 whole entry)
The experiment in a line: Agonist activity at human GPR39 expressed in HEK293 cells by cAMP assay relative to forskolin. The class given is functional, cell-based. Summed up: as §2

Data set [8] can be described thus: Induction of GLP1 secretion in mouse STC1 cells incubated for 2 hrs by fluorescent bead based ELISA method. As to conditions: STC-1, 2 h. In kind it is functional, cell-based. A digest of the protocol: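 Mouse enteroendocrine STC-1 cells, which express endogenous GPR39, were assayed for GLP-1 secretion over a dose–response run in triplicate. Maximal activity is expressed as fold increase in GLP-1 over the DMSO control.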
(In an ELISA, binding on a coated surface is turned into a signal by an enzyme label.)

Data set [9] in a line: Protection against cytokine-induced cell death in rat INS-1E cells assessed as caspase 3/7 activity. In kind it is functional, cell-based. Summed up: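 Rat insulinoma INS-1E cells (beta-cell phenotype) were treated with cytokines to induce cell death. Caspase 3/7 activity was the read-out. Dose–response run in triplicate.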
Data set [10] can be described thus: Protein binding in rat plasma. In kind it is ADME, cell-free. As to conditions: read-out: PPB (converted).
A short description of data set [11]: Protein binding in mouse plasma. In kind it is ADME, cell-free. As to conditions: read-out: PPB (converted).
Data set [12] addresses Growth hormone secretagogue receptor type 1 (Homo sapiens, UniProt Q92847). The experiment in a line: Binding affinity to human ghrelin receptor.
Data set [13] has as its target Neurotensin receptor type 1 (Homo sapiens, UniProt P30989). Nature of the data set: Binding affinity to human neurotensin 1 receptor.
A short description of data set [14]: Cmax in C57BL/6 mouse at 10 mg/kg, po administered as single dose after 1 to 1.5 hrs by LC/MS/MS method. The class given is ADME, organism-based. The arrangement: dose 10 mg/kg, route oral. As to conditions: in vivo.
A short description of data set [15]: Cmax in C57BL/6 mouse at 30 mg/kg, po administered as single dose after 1 to 1.5 hrs by LC/MS/MS method. The class given is ADME, organism-based. Also noted: dose 30 mg/kg, route oral. As to conditions: in vivo.
Data set [16] can be described thus: Cmax in C57BL/6 mouse at 100 mg/kg, po administered as single dose after 1 to 1.5 hrs by LC/MS/MS method. In kind it is ADME, organism-based. Also noted: dose 100 mg/kg, route oral. As to conditions: in vivo.
A short description of data set [17]: Half life in C57BL/6 mouse at 10 mg/kg, po administered as single dose by LC/MS/MS method. The class given is ADME, organism-based. Also noted: dose 10 mg/kg, route oral. As to conditions: in vivo. A digest of the protocol:
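Male C57BL/6 mice, separate study with a single 10 mg/kg dose. Half-life calculated from the plasma concentration profile.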

For the next data set, the system named is Mus musculus. Nature of the data set: Increase in GLP1 level in C57BL/6 mouse at 30 mg/kg, po concurrently dosed with 3 mg/kg, po DPP4 inhibitor PKF275-055 followed by glucose challenge after 1 hr post drug dose. The class given is functional. A digest of the protocol:
(§3)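 Male C57BL/6 mice were dosed orally with compound together with a DPP-IV inhibitor. After 1 h they were challenged with oral glucose at 3 g/kg. Active GLP-1 and plasma exposure were measured 30 min later. One-way ANOVA with Dunnett's post-test against the vehicle group.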

The nature of data set [18]: Plasma concentration in C57BL/6 mouse at 30 mg/kg, po concurrently dosed with 3 mg/kg, po DPP4 inhibitor PKF275-055 followed by glucose challenge after 1 hr post drug dose. The class given is ADME, organism-based. A digest of the protocol:
as §3

The source of these data is ChEMBL document CHEMBL3352269, “Discovery of 2-Pyridylpyrimidines as the First Orally Bioavailable GPR39 Agonists” (ACS Med Chem Lett, 2014).

Sequence of Neurotensin receptor type 1 (P30989 whole entry): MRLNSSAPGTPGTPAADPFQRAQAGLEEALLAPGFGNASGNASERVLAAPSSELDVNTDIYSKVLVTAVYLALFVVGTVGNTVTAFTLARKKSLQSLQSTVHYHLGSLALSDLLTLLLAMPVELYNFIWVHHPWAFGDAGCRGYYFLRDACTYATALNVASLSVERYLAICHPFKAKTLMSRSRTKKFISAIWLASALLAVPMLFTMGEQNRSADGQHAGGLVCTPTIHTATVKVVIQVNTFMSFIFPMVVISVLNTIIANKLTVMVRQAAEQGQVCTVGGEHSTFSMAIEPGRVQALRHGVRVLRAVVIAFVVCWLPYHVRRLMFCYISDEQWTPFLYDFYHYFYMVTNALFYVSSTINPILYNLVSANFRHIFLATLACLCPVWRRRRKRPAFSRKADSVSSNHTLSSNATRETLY
Sequence of Growth hormone secretagogue receptor type 1 (Q92847 whole entry): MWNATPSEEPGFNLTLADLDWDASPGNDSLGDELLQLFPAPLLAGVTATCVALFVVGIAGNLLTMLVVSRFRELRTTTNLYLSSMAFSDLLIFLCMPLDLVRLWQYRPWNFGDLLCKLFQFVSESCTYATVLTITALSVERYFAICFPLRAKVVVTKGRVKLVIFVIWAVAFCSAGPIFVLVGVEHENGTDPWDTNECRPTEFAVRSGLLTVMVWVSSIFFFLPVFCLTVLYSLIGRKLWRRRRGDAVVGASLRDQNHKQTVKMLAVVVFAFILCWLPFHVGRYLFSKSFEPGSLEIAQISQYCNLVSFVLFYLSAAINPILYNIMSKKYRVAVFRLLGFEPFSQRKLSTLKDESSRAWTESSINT

Take `CNc1nc(NCc2ccc(NS(C)(=O)=O)cc2Cl)cc(-c2ccccn2)n1`: the CLhep predicted in data set [1] is 41.3 mL/min/kg. Also, the EC50 (in general, the concentration giving half of the maximal effect) turned out to be 0.8 nM in [2]; 0.4 nM on Protein Gpr39 [3]; 0.8 nM in data set [4]; 0.4 nM at Protein Gpr39 [5]; 60 nM in data set [6]; 60 nM in [8]. Besides, in data set [9], the EC50 was 20 nM. The compound also yielded an Efficacy in data set [7] of 64%. Besides, the values for the fraction unbound in data set [10] and in data set [11] were 0.007 and 0.009, respectively. The half-inhibitory concentration (IC50) in data set [12] and in [13] was more than 30000 nM each time. For the same compound, the figures for the Cmax in data set [14], in [15] and in [16] were 1.4 µM, 6.1 µM and 25.3 µM, respectively. Further, the half-life (usually the time in which the quantity being followed falls by half) in data set [17] was 7 h. Moreover, the “fold change (FC)” value in the data set with Mus musculus turned out to be 6. This compound also had a concentration at 1 h in data set [18] of 1.6 µM.
